What was measured:
Settings in all cases: stereoisomer not certain
OR2T7 = tested on: OR2T7
Outline: (§1)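 Transient luciferase assays in mammalian cell lines were common, though methods varied by source. The values come from published papers and their supplementary material, with extra details from the original authors when needed. Responsive refers to a measured signal the original authors judged statistically different from baseline, and non-responsive (inactive) to the remainder.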

OR2T8 (Homo sapiens) = OR2T8 (Homo sapiens) (UniProt A6NH00)
Sequence of OR2T8 (Homo sapiens) (A6NH00 whole entry): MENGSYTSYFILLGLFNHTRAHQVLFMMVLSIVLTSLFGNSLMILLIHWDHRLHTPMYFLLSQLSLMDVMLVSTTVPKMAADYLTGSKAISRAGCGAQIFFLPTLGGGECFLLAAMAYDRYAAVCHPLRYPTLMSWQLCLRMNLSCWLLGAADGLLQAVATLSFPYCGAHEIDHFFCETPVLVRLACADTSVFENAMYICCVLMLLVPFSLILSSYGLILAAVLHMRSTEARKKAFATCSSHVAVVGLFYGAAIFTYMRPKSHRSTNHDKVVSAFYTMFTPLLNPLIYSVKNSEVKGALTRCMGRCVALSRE
Outline: as §1

OR2V1 (Homo sapiens) = OR2V1 (Homo sapiens) (UniProt Q8NHB1)
Sequence of OR2V1 (Homo sapiens) (Q8NHB1 whole entry): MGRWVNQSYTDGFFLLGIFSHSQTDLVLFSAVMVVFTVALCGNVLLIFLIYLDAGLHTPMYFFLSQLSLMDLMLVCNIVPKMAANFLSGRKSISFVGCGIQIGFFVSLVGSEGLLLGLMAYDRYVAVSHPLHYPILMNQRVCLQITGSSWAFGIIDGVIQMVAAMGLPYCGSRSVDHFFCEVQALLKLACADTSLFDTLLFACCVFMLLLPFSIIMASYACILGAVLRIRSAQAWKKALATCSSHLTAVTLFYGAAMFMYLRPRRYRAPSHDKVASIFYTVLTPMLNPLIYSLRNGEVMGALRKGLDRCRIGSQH
Outline: as §1

OR2V2 (Homo sapiens) = OR2V2 (Homo sapiens) (UniProt Q96R30)
Sequence of OR2V2 (Homo sapiens) (Q96R30 whole entry): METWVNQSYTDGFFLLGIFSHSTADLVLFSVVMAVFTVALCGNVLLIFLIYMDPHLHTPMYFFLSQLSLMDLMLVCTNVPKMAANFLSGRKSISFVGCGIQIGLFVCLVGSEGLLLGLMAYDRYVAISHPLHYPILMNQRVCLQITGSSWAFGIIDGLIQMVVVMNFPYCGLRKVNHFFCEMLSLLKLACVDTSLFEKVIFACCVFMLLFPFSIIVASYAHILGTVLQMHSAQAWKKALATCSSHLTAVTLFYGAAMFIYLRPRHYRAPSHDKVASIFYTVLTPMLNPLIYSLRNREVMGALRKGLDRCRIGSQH
Outline: as §1

OR2W1 G96V = tested on: OR2W1 G96V
Sequence of OR2W1 G96V (as listed by the source, stated change not applied): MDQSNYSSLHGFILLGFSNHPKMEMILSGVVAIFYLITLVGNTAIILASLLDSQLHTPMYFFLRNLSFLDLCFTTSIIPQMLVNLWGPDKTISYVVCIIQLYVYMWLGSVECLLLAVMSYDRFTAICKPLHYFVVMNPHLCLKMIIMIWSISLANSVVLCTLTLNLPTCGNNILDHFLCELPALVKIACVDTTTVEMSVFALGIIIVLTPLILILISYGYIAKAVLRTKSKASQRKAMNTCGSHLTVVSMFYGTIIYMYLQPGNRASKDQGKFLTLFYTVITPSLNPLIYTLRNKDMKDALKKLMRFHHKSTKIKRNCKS
Outline: as §1

OR2W5P (Homo sapiens) = OR2W5P (Homo sapiens) (UniProt A6NFC9)
Sequence of OR2W5P (Homo sapiens) (A6NFC9 whole entry): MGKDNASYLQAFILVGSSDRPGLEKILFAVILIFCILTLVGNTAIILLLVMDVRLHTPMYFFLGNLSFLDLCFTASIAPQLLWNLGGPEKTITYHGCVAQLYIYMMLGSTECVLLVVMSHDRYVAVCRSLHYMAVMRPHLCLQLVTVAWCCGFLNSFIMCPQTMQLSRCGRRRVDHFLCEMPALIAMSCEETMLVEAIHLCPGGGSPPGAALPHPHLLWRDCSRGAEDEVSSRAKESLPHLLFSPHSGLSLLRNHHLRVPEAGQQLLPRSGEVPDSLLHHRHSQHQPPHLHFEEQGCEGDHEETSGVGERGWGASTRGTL
Outline: as §1

OR2Y1 (Homo sapiens) = OR2Y1 (Homo sapiens) (UniProt Q8NGV0)
Sequence of OR2Y1 (Homo sapiens) (Q8NGV0 whole entry): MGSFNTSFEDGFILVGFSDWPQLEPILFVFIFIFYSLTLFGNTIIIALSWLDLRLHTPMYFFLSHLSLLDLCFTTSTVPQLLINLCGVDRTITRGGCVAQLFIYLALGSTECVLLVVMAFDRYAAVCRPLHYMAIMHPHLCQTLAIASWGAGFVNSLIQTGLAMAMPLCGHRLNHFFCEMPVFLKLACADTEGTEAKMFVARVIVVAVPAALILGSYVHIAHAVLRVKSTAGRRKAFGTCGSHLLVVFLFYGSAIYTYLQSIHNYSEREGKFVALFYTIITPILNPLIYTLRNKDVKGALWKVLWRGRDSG
Outline: as §1

OR2Y1 = tested on: OR2Y1
Sequence of OR2Y1 (as listed by the source): as the sequence (Q8NGV0 whole entry) above, with V200L counted along it
Outline: as §1

OR2Z1 (Homo sapiens) = OR2Z1 (Homo sapiens) (UniProt Q8NG97)
Sequence of OR2Z1 (Homo sapiens) (Q8NG97 whole entry): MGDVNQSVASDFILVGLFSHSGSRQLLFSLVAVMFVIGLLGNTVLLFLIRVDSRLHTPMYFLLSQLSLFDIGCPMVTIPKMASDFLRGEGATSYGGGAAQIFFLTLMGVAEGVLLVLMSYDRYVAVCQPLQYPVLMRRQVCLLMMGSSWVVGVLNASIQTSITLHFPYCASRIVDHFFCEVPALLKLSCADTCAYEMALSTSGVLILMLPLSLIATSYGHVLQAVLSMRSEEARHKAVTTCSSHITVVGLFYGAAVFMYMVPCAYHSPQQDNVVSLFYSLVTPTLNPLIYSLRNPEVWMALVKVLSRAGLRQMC
Outline: as §1

OR3A1 [1] = tested on: OR3A1
Outline: as §1
Target sequence in this assay (as listed by the source): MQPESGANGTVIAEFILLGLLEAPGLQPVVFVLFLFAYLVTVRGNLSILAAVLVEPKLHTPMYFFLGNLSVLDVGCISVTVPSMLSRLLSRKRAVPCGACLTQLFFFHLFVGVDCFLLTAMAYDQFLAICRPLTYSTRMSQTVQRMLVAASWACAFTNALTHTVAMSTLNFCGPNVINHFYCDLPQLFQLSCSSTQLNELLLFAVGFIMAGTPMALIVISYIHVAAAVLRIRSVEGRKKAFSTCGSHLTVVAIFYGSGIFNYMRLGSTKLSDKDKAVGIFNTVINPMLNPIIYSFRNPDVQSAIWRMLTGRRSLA

OR3A2 (Homo sapiens) = OR3A2 (Homo sapiens) (UniProt P47893)
Sequence of OR3A2 (Homo sapiens) (P47893 whole entry): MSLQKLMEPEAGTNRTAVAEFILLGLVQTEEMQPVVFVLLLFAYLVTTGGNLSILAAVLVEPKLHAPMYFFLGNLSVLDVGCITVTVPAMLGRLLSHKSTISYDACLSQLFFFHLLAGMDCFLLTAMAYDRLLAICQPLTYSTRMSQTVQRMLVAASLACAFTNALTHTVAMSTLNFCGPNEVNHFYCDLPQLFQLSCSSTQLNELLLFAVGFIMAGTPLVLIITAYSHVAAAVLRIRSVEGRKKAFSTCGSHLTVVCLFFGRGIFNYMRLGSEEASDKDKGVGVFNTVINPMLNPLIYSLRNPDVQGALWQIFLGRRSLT
Outline: as §1

OR3A2 R317K = tested on: OR3A2 R317K
Sequence of OR3A2 R317K (as listed by the source, stated change not applied): as the sequence (P47893 whole entry) above, with R317K counted along it
Outline: as §1

OR3A3 (Homo sapiens) = OR3A3 (Homo sapiens) (UniProt P47888)
Sequence of OR3A3 (Homo sapiens) (P47888 whole entry): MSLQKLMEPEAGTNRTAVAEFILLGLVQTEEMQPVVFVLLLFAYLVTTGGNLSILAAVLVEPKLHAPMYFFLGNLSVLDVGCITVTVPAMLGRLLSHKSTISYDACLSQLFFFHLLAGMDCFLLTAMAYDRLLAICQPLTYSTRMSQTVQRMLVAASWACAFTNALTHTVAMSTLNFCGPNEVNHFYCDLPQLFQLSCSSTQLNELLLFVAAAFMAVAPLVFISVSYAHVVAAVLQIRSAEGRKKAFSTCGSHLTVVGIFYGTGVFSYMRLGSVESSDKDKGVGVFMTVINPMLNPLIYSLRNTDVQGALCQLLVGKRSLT
Outline: as §1

OR3A3 T48I L132F = tested on: OR3A3 T48I L132F
Outline: as §1

OR3A1 [2] = tested on: OR3A1; remark: listed apart in the source
Outline: as §1
Target sequence in this assay (as listed by the source): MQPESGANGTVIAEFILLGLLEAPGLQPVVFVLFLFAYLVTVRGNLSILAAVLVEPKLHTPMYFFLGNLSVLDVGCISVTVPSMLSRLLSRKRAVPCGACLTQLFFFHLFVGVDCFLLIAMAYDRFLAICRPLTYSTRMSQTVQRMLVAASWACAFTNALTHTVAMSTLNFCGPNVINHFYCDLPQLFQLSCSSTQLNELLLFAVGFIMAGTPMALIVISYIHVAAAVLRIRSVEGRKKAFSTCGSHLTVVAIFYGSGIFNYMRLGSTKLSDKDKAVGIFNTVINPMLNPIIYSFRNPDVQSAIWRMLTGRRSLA

Measured: odorant receptor agonist call;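 also: active if original authors judged signal statistically different from baseline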

Sequence of OR2T7 (as listed by the source): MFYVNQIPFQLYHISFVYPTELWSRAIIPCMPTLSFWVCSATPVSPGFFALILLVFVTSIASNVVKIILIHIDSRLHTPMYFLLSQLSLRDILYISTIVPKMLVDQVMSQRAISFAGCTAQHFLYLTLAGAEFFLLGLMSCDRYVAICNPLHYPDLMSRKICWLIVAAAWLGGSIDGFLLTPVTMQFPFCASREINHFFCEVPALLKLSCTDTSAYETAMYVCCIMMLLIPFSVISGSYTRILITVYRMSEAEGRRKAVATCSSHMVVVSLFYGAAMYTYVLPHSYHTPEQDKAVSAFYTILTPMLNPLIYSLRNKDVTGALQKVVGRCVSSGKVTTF

C=CCOC(=O)Cc1ccccc1
not listed: OR3A1 [2]
inactive: all other assays above

Cc1c([N+](=O)[O-])c(C)c([N+](=O)[O-])c(C(C)(C)C)c1[N+](=O)[O-]
inactive: OR2T8 (Homo sapiens) | OR2V1 (Homo sapiens) | OR2V2 (Homo sapiens) | OR2Y1 (Homo sapiens) | OR2Z1 (Homo sapiens) | OR3A2 (Homo sapiens) | OR3A3 (Homo sapiens)

CC(C=O)Cc1ccc2c(c1)OCO2 (stereo not drawn)
inactive: OR3A1 [2] | OR3A1 [1]
